Measured values: ChEMBL document CHEMBL4513216, “Probing the Open Global Health Chemical Diversity Library for Multistage-Active Starting Points for Next-Generation Antimalarials” (ACS Infect Dis, 2020)

Experiment: Toxicity liver stage against HepG2, at 10uM
Assay type: cell-based
Parameters: test concentration 10 uM, cell line HepG2-A16-CD81EGFP
Conditions: human, HepG2-A16-CD81EGFP cells; read-out: INHIBITION
Procedure, shortened: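 Uninfected HepG2-A16-CD81EGFP cells, 3 × 10^3 per well, 1536-well, plated on prespotted compound at 10 μM final, parasite-free screening media added to match infected plates; puromycin 10 μM positive, DMSO 0.5% negative; run in parallel with 48 h PbLuc assay at 37 °C, 5% CO2; viability by CellTiter-Glo luminescence, normalized to controls.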

SMILES	cytotoxicity at 10 µM [%]
CC(=O)N1N=C(COc2ccc3c(c2)OCO3)OC1c1ccc(C)cc1 (stereo unspecified)	1.22
COC(=O)CCCNC(=O)N1CCc2c([nH]c3ccc(Cl)cc23)C1	9.43
COc1ccc(C[C@H]2CN(C(=O)c3cnoc3)CC[C@@H]2OC)cc1	4.09
CCOCC1CN(C(=O)c2cnoc2C)Cc2cn(CC3CC3)nc21 (stereo unspecified)	17
COCCN1CCCc2sc(C(=O)NCC3CCCO3)nc21 (stereo unspecified)	5.96
CCOCc1ncn2c1CN(S(=O)(=O)c1ccc(OC)cc1)CC2	0.199
CCOCc1ncn2c1CN(S(=O)(=O)c1ccc(C)cc1)CC2	-0.602
CCCN(CC)C(=O)c1ncn2c1CN(C)S(=O)(=O)c1ccccc1-2	-152
CCS(=O)(=O)N1CCC2(COCc3cnc(N4CCOCC4)nc32)C1 (stereo unspecified)	-4.92
Cc1nc(CN2CC[C@H]3C[C@H](c4ccncn4)O[C@@H]3C2)cs1	-144
O=C(NCCN1CCOCC1)c1nc(-c2ccc3[nH]ccc3c2)no1	-7.53
CC1(C)CC(=O)c2cnc3nc(N4CCCCC4)nc(O)c3c2C1	-0.0124
CCc1cnc2c(c1Nc1ccc(OC)cc1)c(=O)n(C)c(=O)n2C	4.26
NC(=O)c1nnn(-c2ccc(Br)cc2)n1	6.56
O=S(=O)(c1cn[nH]c1)N1C[C@@H](O)[C@H](N2CCc3ccccc3C2)C1	-3.47
O=C(c1ccc(-n2cccn2)nc1)N1CCCC(c2cnccn2)C1 (stereo unspecified)	4.32
Cc1cc(C)nc(N2CCC(CNC(=O)c3cnccn3)CC2)n1	-26.1
Cc1cc(N2CCCC2c2cc(Nc3cnccn3)nc(C)n2)ncn1 (stereo unspecified)	-14
CN(C)C(=O)CN1CCCC(CCCc2ccccn2)(C(N)=O)C1 (stereo unspecified)	-23.2
O=C(COc1ccc2c(c1)CCCC2=O)NCc1ccco1	3.39
CC(C)S(=O)(=O)C(C)C(=O)Nc1ccc2oc(C3CC3)nc2c1 (stereo unspecified)	1.77

SMILES	cytotoxicity at 10 µM [%]
Cc1cc(CN(C)C(=O)Nc2cnc3c(c2)c(C)nn3C)no1	3.77
CC(C)c1ccc(OCCC(=O)N(C)CC(N)=O)cc1	6.77
CNC(=O)C1CCCCN1C(=O)c1csc(-c2ccccc2)n1 (stereo unspecified)	2
CCCN(CCC)S(=O)(=O)NC(C)C(=O)N(C)C (stereo unspecified)	-0.237
Cc1sc2ncnc(N3CCCC3Cn3cccn3)c2c1C (stereo unspecified)	2.62
CC(C)c1nc(CSc2nnc(-c3cccs3)n2CC(N)=O)no1	-142
CCOc1ccc(NC2CCN(CC(F)(F)F)C2=O)cc1C (stereo unspecified)	1.41
CC(C)N1CCC(CNC(=O)COc2ccc(F)cc2F)C1 (stereo unspecified)	-2.17
N#CC1(NC(=O)c2nccc3ccccc23)CCC1	6.13
CCN(CC)C(=O)CNC(=O)c1c[nH]c2ccc(OC)cc12	-0.527
CCN(CC)c1nc2sc(C(=O)NCC(=O)OC)cc2s1	1.05
c1csc(-c2cc(CN3CCN(c4nccs4)CC3)no2)c1	13.2
O=C(NCCNc1ncccn1)N1CC=C(c2ccccc2)CC1	12.6
O=C(Cc1ccon1)NC1CC2(CCC2)Oc2ccccc21 (stereo unspecified)	-6.71
COC(=O)N1CCC(Nc2cccc(F)c2C(C)=O)CC1	12.7
Cc1cnn(CC2CN(CCS(=O)(=O)C(F)(F)F)CCO2)c1 (stereo unspecified)	2.5
CCN(C(=O)COc1nc(Cc2ccc(F)cc2)no1)C1CC1	5.09
Cc1ncncc1C(=O)NCCN1CCC(C)CC1	-8.76
Fc1ccc(OC2CCN(Cc3nnc(-c4ccco4)o3)CC2)cc1	-2.56
CCC(C)(CC(=O)O)NC(=O)Cc1ccccc1Br (stereo unspecified)	1.29
Cc1cc(CS(=O)(=O)CC(=O)N2c3ccccc3CC2C)no1 (stereo unspecified)	-0.284

SMILES	cytotoxicity at 10 µM [%]
CCCS(=O)(=O)N1CCN(C(=O)CO)CC1	-1.96
CCCC1CCCN(C(=O)Nc2ccnc(C(=O)N(C)C)c2)CC1 (stereo unspecified)	9.58
c1csc(-c2nc(CN3CCCC3Cn3cncn3)co2)c1 (stereo unspecified)	-11.5
O=C(c1ccccn1)N1CCc2ncnc(-c3ccncc3)c2CC1	-1.82
Cc1nc(CN2CCN(Cc3cc4n(n3)CCNC4)CC2)cs1	-3.25
CCCc1nnc(N2CC[C@](C)(O)[C@H](C)C2)s1	-10.4
CCCNC(=O)N1CCC(c2nnc(Cn3cccn3)n2C2CC2)CC1	-7.92
CCCNC(=O)N1CCc2ccc(S(=O)(=O)N3CCN(C)CC3)cc2C1	-10
Cc1cc(-c2nccn2CCN2CCCCC2CO)oc1C (stereo unspecified)	0.264
CC1(C(=O)NCc2cccnc2Oc2ccc(F)c(F)c2)CCCNC1 (stereo unspecified)	-0.37
Oc1cccc(-c2cc(C3CCN(Cc4cncnc4)C3)ccn2)c1 (stereo unspecified)	5.06
CCc1noc(CN(CC)Cc2cc3ccc(F)cc3[nH]c2=O)n1	2.24
CCn1c(Cn2cncn2)nnc1C1CCN(Cc2cccnc2)CC1	5.91
CCc1nc(N2CCC3(CC2)[C@H](O)C[C@@H]3O)ncc1C	6.02
CN(CCCO)Cc1cc(Cl)ccc1OCC(O)CN1CCCCCC1 (stereo unspecified)	2.71
COc1ccc(C(=O)O)cc1-c1cccc(C(C)N(C)C)c1 (stereo unspecified)	-7.13
CCCc1noc(-c2cn(CC(=O)N(CC)CC)nn2)n1	3.35
Cc1ccc(N2CCN(C(=O)CCC(F)(F)F)C(C)C2)cc1 (stereo unspecified)	-143
Cc1ccnc(N2CCC(=O)N(Cc3ccc(F)cc3)C(C(C)C)C2)n1 (stereo unspecified)	0.538
COC(=O)N1CC(C)=C(C)CN1C(=O)Nc1ccc(Cl)c(Cl)c1	-1.53
CN(C)CC1CN(Cc2nc(-c3cccnc3)no2)CCO1 (stereo unspecified)	-2.03

SMILES	cytotoxicity at 10 µM [%]
CC1COCCN1Cc1nc(-c2ccc(Br)s2)no1 (stereo unspecified)	-2.45
Cc1noc(CNC2CCCN(Cc3noc(C4CC4)n3)C2)n1 (stereo unspecified)	-1.7
COC(=O)C1CCN(c2cc(C)nc(-c3ccncc3)n2)CC1	2.76
CC(CNC(=O)c1cc(C2CC2)on1)N1CCc2ccccc21 (stereo unspecified)	-11.8
COc1ccsc1C(=O)N1CCCN(Cc2cscn2)CC1	-9.12
CCc1ncncc1C(=O)NC1CCc2nc(C)cn2C1 (stereo unspecified)	-17.3
Cc1nc(C)n(C2CCCN(C(=O)c3cccc4[nH]ncc34)C2)n1 (stereo unspecified)	-4.72
O=C(CCN1CCN(c2ccc3nncn3n2)CC1)NC1CCCC1	-27.5
CC(CNCc1ccncc1)Oc1ccccn1 (stereo unspecified)	-1.71
CC(C)NC(=O)N1CCC2(CC1)C(=O)NCCN2Cc1ccccc1	1.29
CC(=O)N1[C@H](CN(C)C)C[C@@H]2CN(C(=O)c3cnc(C)cn3)CC[C@@H]21	-2.89
O=C1[C@H]2CN(CC3CCOCC3)C[C@H]2CN1Cc1cccc(F)c1	-118
CN(C)C(=O)CC1CC2(CCN(CC3CC3)CC2)Oc2ccccc21 (stereo unspecified)	-3.51
CC(=O)c1cc(CN2C[C@@H]3CC[C@H]2CN(S(C)(=O)=O)C3)cs1	8.35
Cc1ccoc1C1=NNC(=CN2CCOC(Cn3cccn3)C2)O1 (stereo unspecified)	-7.69
CCc1ccc(NC(=O)N2C[C@@H]3C[C@H](C(=O)NC4CCC4)[C@H](C2)O3)cc1	-2.25
COCCN1C(=O)CCC12CCC(NC(=O)c1cc(C)on1)CC2 (stereo unspecified)	3.94
CCCN1C[C@@H]2CC[C@H]1CN(C(=O)Cc1c(C)[nH]c(CC)nc1=O)C2	-0.529
